Data: ChEMBL document CHEMBL1123985, “Oral absorption of cephalosporin antibiotics. 1. Synthesis, biological properties, and oral bioavailability of 7-(arylacetamido)-3-chloro cephalosporins in animals” (J Med Chem, 1988)
≈ marks a conversion by molar mass, not a printed value.

How the values were obtained:
Staphylococcus aureus [1] = test: Minimum inhibitory concentration against S13E strain of Staphylococcus aureus; type: functional
Streptococcus pneumoniae [2] = test: Minimum inhibitory concentration against park strain of Streptococcus pneumoniae
Klebsiella aerogenes = test: Minimum inhibitory concentration against EB17 strain of Enterobacter aerogenes; type: functional
[3] = Minimum inhibitory concentration against res 76 strain of Haemophilus influenzae; type: functional
[4] = Minimum inhibitory concentration against sens CL strain of Haemophilus influenzae; type: functional
[5] = Minimum inhibitory concentration against N9 strain of Shigella sonnei; type: functional
Streptococcus pneumoniae [6] = test: Minimum inhibitory concentration against Park strain of Streptococcus pneumoniae
Klebsiella pneumoniae = test: Minimum inhibitory concentration against X68 strain of Klebsiella pneumoniae; type: functional
Escherichia coli = test: Minimum inhibitory concentration against EC14 strain Escherichia coli; type: functional
Salmonella = test: Minimum inhibitory concentration against X514 strain of Salmonella; type: functional
[7] = Oral bioavailability in mouse; type: ADME, organism-based; conditions: in vivo
Outline: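 Male Cox mice given water and liquid diet overnight; 20 mg/kg in saline (2 mg/mL) sc or orally; urine from collection cages plus bladder contents over 2 h; activity by agar well assay with Bacillus subtilis ATCC 6633. Bioavailability from percent dose excreted in urine after oral vs parenteral dosing.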

Staphylococcus aureus [8] = test: Minimum inhibitory concentration against V41 strain of Staphylococcus aureus; type: functional
Streptococcus pyogenes [9] = test: Minimum inhibitory concentration against Streptococcus pyogenes C203; type: functional
[10] = test system: Staphylococcus epidermidis; test: Minimum inhibitory concentration against 222 strain of Staphylococcus epidermidis; type: functional
Staphylococcus aureus [11] = test: Minimum inhibitory concentration against X1.1 strain of Staphylococcus aureus; type: functional
Streptococcus pyogenes [12] = test: Minimum inhibitory concentration against C203 strain of Streptococcus pyogenes
[13] = test system: Staphylococcus epidermidis; test: Minimum inhibitory concentration against Epil strain of Staphylococcus epidermidis; type: functional
Staphylococcus aureus [14] = test: Minimum inhibitory concentration against 3055 strain of Staphylococcus aureus
[15] = Mean plasma levels in rats 40 min after iv administration of 100 mg/kg of probenecid 5 min prior to test compound; type: ADME, organism-based; design: dose 100 mg/kg, route intravenous; conditions: rat, read-out: Plasma levels
Outline: (§1)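 Rats, jugular vein cannulated (two per group), test compound iv 20 mg/kg; probenecid 100 mg/kg iv 5 min before in treated groups. Heparinized plasma sampled at 5, 20, 40 min and 1, 2, 3 h, assayed microbiologically (B. subtilis agar well). AUC 0-3 h in μg min/mL; half-life in min.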

[16] = Mean plasma levels in rats 2 hr after iv administration of 100 mg/kg of probenecid 5 min prior to test compound; type: ADME, organism-based; design: dose 100 mg/kg, route intravenous; conditions: rat, read-out: Plasma levels; outline: as §1
[17] = Half-life of the compound; type: ADME; outline: as §1
[18] = Bioavailability in rat; type: ADME, organism-based; conditions: in vivo
Outline: (§2)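 Male Wistar rats (200-300 g), jugular-cannulated, upper GI emptied by light cycle; 20 mg/kg in saline (6 mg/mL) sc or orally. Urine collected in wire-bottom cages, assayed by B. subtilis agar well method. Mean ± SD recovery with N and range; bioavailability = oral over mean sc recovery.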

[19] = Area under plasma concentration vs time curve observed in Rhesus monkeys after oral administration of single 30 mg/kg dose; type: ADME, organism-based, Macaca mulatta; design: dose 30 mg/kg, route oral; conditions: rhesus monkey
Outline: (§3)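 Rhesus monkeys, adult males, six animals per compound, each given drug orally and iv; fasted overnight. Single 30 mg/kg solution doses, by nasogastric tube (in water) or saphenous vein (in isotonic lactated Ringer). Plasma sampled at intervals, frozen at -70 °C, antibacterial activity by microbiological assay. AUC in μg min/mL; oral bioavailability from oral vs iv AUC.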

[20] = Area under plasma concentration vs time curve observed in Rhesus monkeys after, iv administration of single 30 mg/kg dose; type: ADME, organism-based, Macaca mulatta; design: dose 30 mg/kg, route intravenous; conditions: rhesus monkey; outline: as §3
[21] = Mean plasma levels in rats at a time 5 min after iv administration of 100 mg/kg of probenecid 5 min prior to test compound; type: ADME, organism-based; design: dose 100 mg/kg, route intravenous; conditions: rat, read-out: Plasma levels; outline: as §1
[22] = Oral bioavailability in Rhesus monkey; type: ADME, organism-based, Macaca mulatta; conditions: in vivo; outline: as §3
[23] = Area under plasma concentration vs time curve observed in rats for 0-3 h; type: ADME; design: time < 3 hr; conditions: rat; outline: as §1
[24] = Mean plasma levels in rats 3h after intravenous administration of 20 mg/kg of compound; type: ADME, organism-based; design: dose 20 mg/kg, route intravenous; conditions: rat, read-out: Plasma levels; outline: as §1
[25] = Mean plasma levels in rats 1 hr after iv administration of 100 mg/kg of probenecid 5 min prior to test compound; type: ADME, organism-based; design: dose 100 mg/kg, route intravenous; conditions: rat, read-out: Plasma levels; outline: as §1
[26] = Dose in urine (24-h urine excretion) in female mongrel dogs after iv administration of single 15 mg/kg dose; type: ADME, organism-based, Canis lupus familiaris; design: dose 15 mg/kg, route intravenous; conditions: dog
Outline: (§4)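 Female mongrel dogs (n=6), bladder catheter; urine collected at intervals after single 15 mg/kg iv or oral solution dose, frozen; antibiotic activity by disk-plate agar diffusion against E. coli MB 3804 with standards in pH 6.0 buffer; percent of dose recovered in urine.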

[27] = Percent of urinary recovery in rats after, oral administration of single 20 mg/kg dose in solution (N,range); type: ADME, organism-based; design: dose 20 mg/kg, route oral; conditions: rat, urine, read-out: Recovery; outline: as §2
[28] = Dose in urine (24-h urine excretion) in female mongrel dogs after oral administration of single 15 mg/kg dose; type: ADME, organism-based, Canis lupus familiaris; design: dose 15 mg/kg, route oral; conditions: dog; outline: as §4
[29] = Mean plasma levels in rats 20 min after iv administration of 100 mg/kg of probenecid 5 min prior to test compound; type: ADME, organism-based; design: dose 100 mg/kg, route intravenous; conditions: rat, read-out: Plasma levels; outline: as §1
Canis familiaris [30] = test: Area under plasma concentration vs time curve observed in female mongrel dogs after, iv administration of single 15 mg/kg dose; type: ADME, organism-based, Canis lupus familiaris; design: dose 15 mg/kg, route intravenous; conditions: dog, in vivo
Outline: (§5)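 Six female mongrel dogs (14-23 kg) fasted overnight, bladder catheterized; single 15 mg/kg solution doses by stomach tube (in water, total 500 mL) or cephalic vein (saline or pH 6.0 NaCl/phosphate/acetate buffer). Plasma sampled at intervals; activity by disk-plate agar diffusion against E. coli MB 3804, standards in dog serum or buffer. AUC μg min/mL, mean ± SEM; BA from iv vs po AUC and urinary recovery.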

[31] = Percent of urinary recovery in rats after, sc administration of single 20 mg/kg dose in solution (N,range); type: ADME, organism-based; design: dose 20 mg/kg, route subcutaneous; conditions: rat, urine, read-out: Recovery; outline: as §2
Canis familiaris [32] = test: Area under plasma concentration vs time curve observed in female mongrel dogs after, oral administration of single 15 mg/kg dose; type: ADME, organism-based, Canis lupus familiaris; design: dose 15 mg/kg, route oral; conditions: dog, in vivo; outline: as §5
Mus musculus [33] = test: Efficacy against mouse infected ip with C203 strain of Streptococcus pyogenes, administered po to 19-21-g random sex ICR mice at 1 hr and 5 hr; type: functional
Outline: (§6)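 ICR mice, random sex, 19-21 g, challenged ip with 50-500 LC50 from a frozen organism pool; compound given sc or po at 1 and 5 h after challenge, five 2-fold dose levels, eight mice per level; ED50 derived.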

Streptococcus pyogenes [34] = test: Minimum inhibitory concentration against C203 strain of Streptococcus pyogenes; remark: listed apart in the source
Mus musculus [35] = test: Efficacy against mouse infected ip with C203 strain of Streptococcus pyogenes, administered sc to 19-21-g random sex ICR mice at 1 hr and 5 hr; type: functional; outline: as §6
Streptococcus pneumoniae [36] = test: Minimum inhibitory concentration against Park strain of Streptococcus pneumoniae; type: functional
Mus musculus [37] = test: Efficacy against mouse infected ip with park strain of Streptococcus pneumoniae administered po to 19-21-g random sex ICR mice at 1 hr and 5 hr; type: functional; outline: as §6
Mus musculus [38] = test: Efficacy against mouse infected ip with 3055 strain of Staphylococcus aureus, administered sc to 19-21-g random sex ICR mice at 1 hr and 5 hr; type: functional; outline: as §6
Mus musculus [39] = test: Efficacy against mouse infected ip with park strain of Streptococcus pneumoniae administered sc to 19-21-g random sex ICR mice at 1 hr and 5 hr; type: functional; outline: as §6
Mus musculus [40] = test: Efficacy against mouse infected ip with 3055 strain of Staphylococcus aureus, administered po to 19-21-g random sex ICR mice at 1 hr and 5 hr; type: functional; outline: as §6

Row | Compound | MIC (Staphylococcus aureus [1]) [µg/mL] | MIC (Streptococcus pneumoniae [2]) [µg/mL] | MIC (Klebsiella aerogenes) [µg/mL] | MIC [3] [µg/mL] | MIC [4] [µg/mL] | MIC [5] [µg/mL] | MIC (Streptococcus pneumoniae [6]) [µg/mL] | MIC (Klebsiella pneumoniae) [µg/mL] | MIC (Escherichia coli) [µg/mL] | MIC (Salmonella) [µg/mL] | bioavailability [7] [%] | MIC (Staphylococcus aureus [8]) [µg/mL] | MIC (Streptococcus pyogenes [9]) [µg/mL] | MIC [10] [µg/mL] | MIC (Staphylococcus aureus [11]) [µg/mL] | MIC (Streptococcus pyogenes [12]) [µg/mL] | MIC [13] [µg/mL] | MIC (Staphylococcus aureus [14]) [µg/mL] | MIC (Streptococcus pyogenes [34]) [µg/mL] | also measured
1 | O=C(Cc1ccccc1)N[C@@H]1C(=O)N2C(C(=O)O)=CCS[C@H]12 | 32 (≈ 101 µM) | 1 (≈ 3.14 µM) | 64 (≈ 201 µM) | 1 (≈ 3.14 µM) | 4 (≈ 12.6 µM) | 64 (≈ 201 µM) | 1 (≈ 3.14 µM) | 4 (≈ 12.6 µM) | 8 (≈ 25.1 µM) | 8 (≈ 25.1 µM) | 12 | 16 (≈ 50.3 µM) | 0.25 (≈ 0.785 µM) | 1 (≈ 3.14 µM) | 1 (≈ 3.14 µM) | 0.25 (≈ 0.785 µM) | 4 (≈ 12.6 µM) | 1 (≈ 3.14 µM) | – | –
2 | Nc1nc(CC(=O)N[C@@H]2C(=O)N3C(C(=O)O)=C(Cl)CS[C@H]23)cs1 | – | 0.5 (≈ 1.33 µM) | 8 (≈ 21.3 µM) | 1 (≈ 2.67 µM) | 1 (≈ 2.67 µM) | 4 (≈ 10.7 µM) | 0.25 (≈ 0.667 µM) | – | – | 0.25 (≈ 0.667 µM) | 64 | – | 0.125 (≈ 0.333 µM) | 2 (≈ 5.34 µM) | 2 (≈ 5.34 µM) | 0.25 (≈ 0.667 µM) | 8 (≈ 21.3 µM) | 1 (≈ 2.67 µM) | – | concentration at 40 min [15]: 15600 ng/mL; concentration at 2 h [16]: 1800 ng/mL; half-life [17]: 23.5 min; bioavailability [18]: 19.2%; AUC [19]: 2170 ng·h/mL; AUC [20]: 50300 ng·h/mL; concentration at 5 min [21]: 57500 ng/mL; bioavailability [22]: 4.2%; AUC at 3 h [23]: 35400 ng·h/mL; concentration at 3 h [24]: < 1300 ng/mL; concentration at 1 h [25]: 9800 ng/mL; dose excreted [26]: 36%; dose excreted [27]: 16.2%; dose excreted [28]: 10%; concentration at 20 min [29]: 32000 ng/mL; AUC (Canis familiaris [30]): 33200 ng·h/mL; dose excreted [31]: 84.3%; AUC (Canis familiaris [32]): 9330 ng·h/mL
3 | N[C@@H](C(=O)N[C@@H]1C(=O)N2C(C(=O)O)=C(Cl)CS[C@H]12)c1ccccc1 [CEFACLOR ANHYDROUS] | 64 (≈ 174 µM) | 2 (≈ 5.44 µM) | 16 (≈ 43.5 µM) | 2 (≈ 5.44 µM) | 1 (≈ 2.72 µM) | 4 (≈ 10.9 µM) | – | 1 (≈ 2.72 µM) | 1 (≈ 2.72 µM) | 0.5 (≈ 1.36 µM) | 76 | 16 (≈ 43.5 µM) | 0.25 (≈ 0.68 µM) | 4 (≈ 10.9 µM) | 1 (≈ 2.72 µM) | – | 8 (≈ 21.8 µM) | 1 (≈ 2.72 µM) | 0.25 (≈ 0.68 µM) | ED50 (Mus musculus [33]): 1.25 mg/kg; ED50 (Mus musculus [35]): 1.25 mg/kg; MIC (Streptococcus pneumoniae [36]): 0.5 µg/mL (≈ 1.36 µM); ED50 (Mus musculus [37]): 10.7 mg/kg; ED50 (Mus musculus [38]): 1.32 mg/kg; ED50 (Mus musculus [39]): 11.5 mg/kg; ED50 (Mus musculus [40]): 1.36 mg/kg
4 | C=CC1=C(C(=O)O)N2C(=O)[C@@H](NC(=O)COc3ccccc3)[C@H]2SC1 | 16 (≈ 44.4 µM) | 0.25 (≈ 0.694 µM) | > 128 | 1 (≈ 2.77 µM) | 4 (≈ 11.1 µM) | > 128 | 0.125 (≈ 0.347 µM) | > 128 | > 128 | > 128 | 36 | 16 (≈ 44.4 µM) | 0.125 (≈ 0.347 µM) | 0.5 (≈ 1.39 µM) | 0.25 (≈ 0.694 µM) | 0.125 (≈ 0.347 µM) | 8 (≈ 22.2 µM) | 0.25 (≈ 0.694 µM) | – | –
5 | CC1=C(C(=O)O)N2C(=O)[C@@H](NC(=O)[C@H](N)c3ccccc3)[C@H]2SC1 [CEPHALEXIN ANHYDROUS] | – | 4 (≈ 11.5 µM) | – | – | – | – | – | – | – | – | – | – | – | – | – | – | – | 1 (≈ 2.88 µM) | 0.5 (≈ 1.44 µM) | –
